Source: ChEMBL document CHEMBL2203189, “Synthesis and pharmacology of 1-alkyl-3-(1-naphthoyl)indoles: steric and electronic effects of 4- and 8-halogenated naphthoyl substituents” (Bioorg Med Chem, 2012)
The source made the active and inactive calls. The calls are words filed in the database; no cut-off is given here.

Tests used:
Cannabinoid receptor 2 = Cannabinoid receptor 2 (Homo sapiens, UniProt P34972); assay: Displacement of [3H]CP55940 from human CB2 receptor expressed in CHO cells after 1 hr by liquid scintillation spectrophotometry; format: cell-based
Chain of Cannabinoid receptor 2 (P34972 whole entry): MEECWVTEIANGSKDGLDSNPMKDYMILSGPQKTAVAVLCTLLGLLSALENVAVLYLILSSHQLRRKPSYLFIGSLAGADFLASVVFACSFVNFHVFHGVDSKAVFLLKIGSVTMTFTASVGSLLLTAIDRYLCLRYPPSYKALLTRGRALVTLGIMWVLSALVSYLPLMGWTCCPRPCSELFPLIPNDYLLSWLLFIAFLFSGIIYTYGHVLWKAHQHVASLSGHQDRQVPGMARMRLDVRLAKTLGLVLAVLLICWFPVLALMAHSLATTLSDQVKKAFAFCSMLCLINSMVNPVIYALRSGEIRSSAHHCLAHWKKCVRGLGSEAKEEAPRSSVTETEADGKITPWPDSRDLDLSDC
How it was run: (§1)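 Membranes (50 µg) from CHO cells stably expressing human CB2, cultured in DMEM/10% fetal calf serum. Incubated with 0.5 nM [3H]CP55,940 and test compound at 1 nM–10 µM with BSA (5 mg/mL), 1 h at 30 °C. Nonspecific binding defined with excess unlabelled CP55,940. GF/B filtration, then scintillation counting.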

Mus musculus [1] = assay: Antinociceptive activity in Harlan ICR mouse assessed as latency to heat-induced tail flicking at 91 umol/kg, iv at 20 mins relative to control; format: functional
Homo sapiens = species: Homo sapiens; assay: Selectivity ratio of Ki for human CB1 receptor to Ki for human CB2 receptor
Cannabinoid receptor 1 = Cannabinoid receptor 1 (Homo sapiens, UniProt P21554); assay: Displacement of [3H]CP55940 from human CB1 receptor expressed in HEK293 cells after 1 hr by liquid scintillation spectrophotometry; format: cell-based
Chain of Cannabinoid receptor 1 (P21554 whole entry): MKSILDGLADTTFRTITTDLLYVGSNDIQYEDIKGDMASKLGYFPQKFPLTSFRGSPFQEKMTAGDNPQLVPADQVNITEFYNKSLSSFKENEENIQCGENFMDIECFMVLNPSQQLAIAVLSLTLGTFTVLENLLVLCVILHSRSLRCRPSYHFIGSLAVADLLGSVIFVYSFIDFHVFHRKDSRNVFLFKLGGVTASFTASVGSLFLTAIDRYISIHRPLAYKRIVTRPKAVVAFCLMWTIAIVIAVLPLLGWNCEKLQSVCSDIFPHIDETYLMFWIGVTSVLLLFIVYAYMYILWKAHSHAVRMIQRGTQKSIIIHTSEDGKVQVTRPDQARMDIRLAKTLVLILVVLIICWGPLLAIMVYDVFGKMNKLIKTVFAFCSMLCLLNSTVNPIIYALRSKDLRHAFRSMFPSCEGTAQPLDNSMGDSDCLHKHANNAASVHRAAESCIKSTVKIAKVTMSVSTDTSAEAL
How it was run: as §1, with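 “HEK-293” for “CHO”, “CB1,” for “CB2,”, “FBS.” for “fetal calf serum.”, “µM in buffer” for “µM”, “Filtered through GF/B,” for “GF/B filtration,”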

Mus musculus [2] = assay: Induction of catalepsy in iv dosed Harlan ICR mouse at 40 mins measured for 5 mins by ring immobility test; format: functional
Mus musculus [3] = assay: Locomotor activity in Harlan ICR mouse assessed as inhibition of activity level at 91 umol/kg, iv from 5 to 15 mins by spontaneous locomotor activity test relative to vehicle treated control; format: functional
How it was run: (§2)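 Male ICR mice, n = 6 per dose, single probe dose iv in emulphor–ethanol–saline 1:1:18. Photocell beam interruptions recorded over 10 min, at 5–15 min after dosing. Result given as % inhibition relative to the vehicle group.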

Mus musculus [4] = assay: Hypothermic activity in Harlan ICR mouse assessed as change in rectal temperature at 91 umol/kg, iv at 30 mins; format: functional
How it was run: (§3)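 Male ICR mice, n = 6 per dose. Single probe dose iv in emulphor–ethanol–saline 1:1:18. Rectal temperature taken with a thermistor probe at 25 mm depth before dosing and at 30 min. Result given as change from pre-injection value (°C).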

Mus musculus [5] = assay: Locomotor activity in Harlan ICR mouse assessed as inhibition of activity level at 80 umol/kg, iv from 5 to 15 mins by spontaneous locomotor activity test relative to vehicle treated control; format: functional; how it was run: as §2
Mus musculus [6] = assay: Antinociceptive activity in Harlan ICR mouse assessed as latency to heat-induced tail flicking at 80 umol/kg, iv at 20 mins relative to control; format: functional
Mus musculus [7] = assay: Hypothermic activity in Harlan ICR mouse assessed as change in rectal temperature at 80 umol/kg, iv at 30 mins; format: functional; how it was run: as §3
Mus musculus [8] = assay: Induction of catalepsy in Harlan ICR mouse at 80 umol/kg, iv at 40 mins measured for 5 mins by ring immobility test; format: functional
How it was run: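 Male ICR mice given a single iv probe dose in emulphor–ethanol–saline 1:1:18. At 40 min placed on a 5.5 cm ring raised 16 cm and observed for 5 min by blinded raters. Up to 5 escapes allowed; mice escaping before 2.5 min excluded. Immobility index = time motionless / 300 s × 100.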

Mus musculus [9] = assay: Locomotor activity in Harlan ICR mouse assessed as inhibition of activity level at 27 umol/kg, iv from 5 to 15 mins by spontaneous locomotor activity test relative to vehicle treated control; format: functional; how it was run: as §2
Mus musculus [10] = assay: Antinociceptive activity in Harlan ICR mouse assessed as latency to heat-induced tail flicking at 27 umol/kg, iv at 20 mins relative to control; format: functional
Mus musculus [11] = assay: Hypothermic activity in Harlan ICR mouse assessed as change in rectal temperature at 27 umol/kg, iv at 30 mins; format: functional; how it was run: as §3
Mus musculus [12] = assay: Antinociceptive activity in Harlan ICR mouse assessed as latency to heat-induced tail flicking at 68 umol/kg, iv at 20 mins relative to control; format: functional, organism-based
Mus musculus [13] = assay: Locomotor activity in Harlan ICR mouse assessed as inhibition of activity level at 68 umol/kg, iv from 5 to 15 mins by spontaneous locomotor activity test relative to vehicle treated control; format: functional; how it was run: as §2
Mus musculus [14] = assay: Locomotor activity in Harlan ICR mouse assessed as inhibition of activity level at 66 umol/kg, iv from 5 to 15 mins by spontaneous locomotor activity test relative to vehicle treated control; format: functional; how it was run: as §2
Mus musculus [15] = assay: Hypothermic activity in Harlan ICR mouse assessed as change in rectal temperature at 66 umol/kg, iv at 30 mins; format: functional; how it was run: as §3
Mus musculus [16] = assay: Antinociceptive activity in Harlan ICR mouse assessed as latency to heat-induced tail flicking at 66 umol/kg, iv at 20 mins relative to control; format: functional
Mus musculus [17] = assay: Induction of catalepsy in Harlan ICR mouse at […], iv at 40 mins measured for 5 mins by ring immobility test; format: functional
Mus musculus [18] = assay: Hypothermic activity in Harlan ICR mouse assessed as change in rectal temperature at […], iv at 30 mins; format: functional
Mus musculus [19] = assay: Locomotor activity in Harlan ICR mouse assessed as inhibition of activity level at […], iv from 5 to 15 mins by spontaneous locomotor activity test relative to vehicle treated control; format: functional
Mus musculus [20] = assay: Antinociceptive activity in Harlan ICR mouse assessed as latency to heat-induced tail flicking at […], iv at 20 mins relative to control; format: functional
Mus musculus [21] = assay: Induction of catalepsy in Harlan ICR mouse at 6.9 umol/kg, iv at 40 mins measured for 5 mins by ring immobility test; format: functional
How it was run: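 Ring test on male ICR mice given one probe dose iv (tail vein; 1:1:18 emulphor–ethanol–saline). At 40 min each mouse is placed on a 5.5 cm ring 16 cm high and scored over 5 min by blinded observers. Up to 5 escapes allowed; data dropped if escapes occur before 2.5 min. Immobility index = time motionless/300 s × 100. n = 6 per dose.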

Mus musculus [22] = assay: Hypothermic activity in Harlan ICR mouse assessed as change in rectal temperature at 6.9 umol/kg, iv at 30 mins; format: functional
How it was run: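 Male ICR mice, 18–25 g, dosed iv in the tail vein with a single probe dose in emulphor–ethanol–saline 1:1:18. Rectal thermistor probe inserted to 25 mm. Baseline read before injection and again at 30 min. Reported as the change from pre-injection temperature (Δ°C). n = 6 per dose.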

Mus musculus [23] = assay: Locomotor activity in Harlan ICR mouse assessed as inhibition of activity level at 6.9 umol/kg, iv from 5 to 15 mins by spontaneous locomotor activity test relative to vehicle treated control; format: functional
How it was run: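 Spontaneous activity in male ICR mice (18–25 g) after one iv tail-vein probe dose in 1:1:18 emulphor–ethanol–saline. Photocell beam interruptions (16 beams per chamber) recorded over 10 min, 5–15 min after dosing. Reported as % inhibition relative to the vehicle group. n = 6 per dose.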

Mus musculus [24] = assay: Antinociceptive activity in Harlan ICR mouse assessed as latency to heat-induced tail flicking at 6.9 umol/kg, iv at 20 mins relative to control; format: functional

`CCCn1cc(C(=O)c2ccc(F)c3ccccc23)c2ccccc21` gave a Ki (Cannabinoid receptor 2) of 33 nM, an Activity (Mus musculus [1]) of 59% and a Ratio Ki (Homo sapiens) of 7. The Ki (Cannabinoid receptor 1) was 240 nM, the Activity (Mus musculus [2]) was “inactive” and the inhibition in vivo at 91 µmol/kg (Mus musculus [3]) was 67%. For the same compound, the Activity (Mus musculus [4]) was -3.3%.

`CCCCCn1cc(C(=O)c2cccc3cccc(Cl)c23)c2ccccc21` gave a Ki (Cannabinoid receptor 2) of 10 nM, an inhibition in vivo at 80 µmol/kg (Mus musculus [5]) of 94% and an Activity (Mus musculus [6]) of 100%. The Ratio Ki (Homo sapiens) was 2.3, the Activity (Mus musculus [7]) was -6.9% and the Activity (Mus musculus [8]) was 92%. It also gave a Ki (Cannabinoid receptor 1) of 23 nM.

`CCCCCn1cc(C(=O)c2ccc(Cl)c3ccccc23)c2ccccc21` gave a Ki (Cannabinoid receptor 2) of 2.8 nM, an inhibition in vivo at 27 µmol/kg (Mus musculus [9]) of 82% and a Ratio Ki (Homo sapiens) of 0.8. It also gave a Ki (Cannabinoid receptor 1) of 2.3 nM, an Activity (Mus musculus [10]) of 90% and an Activity (Mus musculus [11]) of -4.9%.

`CCCn1cc(C(=O)c2cccc3cccc(I)c23)c2ccccc21` was tested, and the Ki (Cannabinoid receptor 2) was 152 nM, the Activity (Mus musculus [12]) was “inactive” and the Ratio Ki (Homo sapiens) was 19. It also gave a Ki (Cannabinoid receptor 1) of 2960 nM and an inhibition in vivo at 68 µmol/kg (Mus musculus [13]) of -25%.

`CCCn1c(C)c(C(=O)c2ccc(I)c3ccccc23)c2ccccc21` was tested, and the Ki (Cannabinoid receptor 2) was 20 nM, the inhibition in vivo at 66 µmol/kg (Mus musculus [14]) was 74% and the Activity (Mus musculus [15]) was -3%. It also gave a Ratio Ki (Homo sapiens) of 25, a Ki (Cannabinoid receptor 1) of 501 nM and an Activity (Mus musculus [16]) of 60%.

With `CCCn1cc(C(=O)c2ccc(I)c3ccccc23)c2ccccc21` the Ki (Cannabinoid receptor 2) was 6.6 nM, the Activity (Mus musculus [17]) was 2% and the Ratio Ki (Homo sapiens) was 21. It also gave a Ki (Cannabinoid receptor 1) of 140 nM, an Activity (Mus musculus [18]) of -1.7% and an inhibition in vivo at […] (Mus musculus [19]) of 10%. It also gave an Activity (Mus musculus [20]) of 26%.

In the case of `CCCCCn1c(C)c(C(=O)c2cccc3cccc(Br)c23)c2ccccc21`, the Ki (Cannabinoid receptor 2) is reported as 10 nM, the Activity (Mus musculus [21]) is reported as 53% and the Activity (Mus musculus [22]) is reported as -3.7%. It also gave a Ratio Ki (Homo sapiens) of 5.5, an inhibition in vivo at 6.9 µmol/kg (Mus musculus [23]) of 79% and a Ki (Cannabinoid receptor 1) of 54 nM. For the same compound, the Activity (Mus musculus [24]) was 100%.
